From ChEMBL document CHEMBL2069243, “Synthesis and SAR of pyridothiazole substituted pyrimidine derived HCV replication inhibitors” (Bioorg Med Chem Lett, 2012)
pEC50: −log10 of the molar value.

Assays:
[1] = Cytotoxicity against human hepatoma cells after 3 days by MTS assay; type: cell-based
In short: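 MTS cell proliferation assay on replicon cells handled as in the replicon activity assay (seeded one day before, 0.5% DMSO, 10% FBS, serial dilutions), read 3 days after dosing. CC50 is the concentration giving 50% inhibition relative to vehicle-treated cells.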

[2] = Cytotoxicity against human hepatoma cells assessed as decrease in GADPH RNA level after 3 days by Rt-PCR analysis; type: cell-based
[3] = tested on: Hepatitis C virus; experiment: Antiviral activity against Hepatitis C virus 1b con1 infected in human hepatoma cells assessed as decrease in replicon RNA level after 3 days by RT-PCR analysis; type: functional, organism-based, Hepacivirus hominis; conditions: genotype 1b Con1, 72 h
In short: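 Con1 genotype 1b replicon cells were seeded at 5000 cells/well one day before treatment. Compound in DMSO was added (final 0.5% DMSO, 10% FBS) as 10 serial twofold dilutions in triplicate. Cells were harvested 3 days after dosing. Replicon RNA was quantified by real-time RT-PCR (Taqman), normalized to GAPDH RNA, and EC50 was calculated.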

[4] = AUC (0 to 6 hrs) in rat at 10 mg/kg, po; type: ADME, organism-based; design: time < 6 hr, dose 10 mg/kg, route oral; conditions: plasma
In short: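 Rats were dosed orally at 10 mpk in 0.4% methylcellulose, n=2 per compound. Plasma was sampled at 8 time points up to 6 h, and exposure was reported as AUC0-6 h.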

[5] = Drug uptake in rat liver at 10 mg/kg, po at 6 hrs; type: ADME, organism-based; design: dose 10 mg/kg, route oral; conditions: read-out: Drug uptake
In short: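 Rats were dosed orally at 10 mpk in 0.4% methylcellulose, n=2. Animals were sacrificed at 6 h, and liver was harvested and processed to measure compound concentration (liver C6 h).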

Cc1nc(NCc2ccc(OC(F)(F)F)cc2)nc(N[C@@H]2C[C@H](CO)[C@@H](O)[C@H]2O)c1-c1nc2cnccc2s1
CC50 at 72 h [1]: 25 µM | CC50 at 72 h [2]: 25 µM | pEC50 [3]: 8.52

COc1cc(OC)cc([C@@H](C)Nc2nc(C)c(-c3nc4cnccc4s3)c(N[C@@H]3C[C@H](CO)[C@@H](O)[C@H]3O)n2)c1
AUC(0-t) at 6 h [4]: 0.1 µM·h | CC50 at 72 h [1]: 25 µM | CC50 at 72 h [2]: 25 µM | pEC50 [3]: 7.43 | concentration at 6 h [5]: 17 ng/g

Cc1nc(NCc2ccccc2)nc(N[C@@H]2C[C@H](CO)[C@@H](O)[C@H]2O)c1-c1nc2cnccc2s1
CC50 at 72 h [1]: 14 µM | CC50 at 72 h [2]: 25 µM | pEC50 [3]: 8.52

Cc1cc2sc(-c3c(C)nc(N[C@H](C)c4ccc(OC(F)(F)F)cc4)nc3N[C@@H]3C[C@H](CO)[C@@H](O)[C@H]3O)nc2cn1
CC50 at 72 h [1]: > 25 µM | CC50 at 72 h [2]: 25 µM | pEC50 [3]: 7.42

Cc1nc(NCC2CC2)nc(N[C@@H]2C[C@H](CO)[C@@H](O)[C@H]2O)c1-c1nc2cnccc2s1
AUC(0-t) at 6 h [4]: 0.4 µM·h | CC50 at 72 h [1]: 5 µM | CC50 at 72 h [2]: 3 µM | pEC50 [3]: 8.10 | concentration at 6 h [5]: 192 ng/g

Cc1nc(NC2CC2)nc(N[C@@H]2C[C@H](CO)[C@@H](O)[C@H]2O)c1-c1nc2cnccc2s1
AUC(0-t) at 6 h [4]: 1.4 µM·h | CC50 at 72 h [1]: 19 µM | CC50 at 72 h [2]: 25 µM | pEC50 [3]: 6.90 | concentration at 6 h [5]: 276 ng/g

Cc1cc2sc(-c3c(C)nc(N[C@H](C)c4ccc(OC(F)(F)F)cc4)nc3N[C@@H]3C[C@H](CO)[C@@H](O)[C@H]3O)nc2c(C2CC2)n1
CC50 at 72 h [1]: 24 µM | CC50 at 72 h [2]: 21 µM | pEC50 [3]: 6.15

Cc1nc(NC(C)(C)c2ccccc2)nc(N[C@@H]2C[C@H](CO)[C@@H](O)[C@H]2O)c1-c1nc2cnccc2s1
CC50 at 72 h [1]: > 25 µM | CC50 at 72 h [2]: 25 µM | pEC50 [3]: 5.21

Cc1nc(N(C)Cc2ccccc2)nc(N[C@@H]2C[C@H](CO)[C@@H](O)[C@H]2O)c1-c1nc2cnccc2s1
AUC(0-t) at 6 h [4]: 0.2 µM·h | CC50 at 72 h [1]: > 25 µM | CC50 at 72 h [2]: 25 µM | pEC50 [3]: 6.52 | concentration at 6 h [5]: 100 ng/g

COc1cc(CCNc2nc(C)c(-c3nc4cnccc4s3)c(N[C@@H]3C[C@H](CO)[C@@H](O)[C@H]3O)n2)cc(OC)c1
AUC(0-t) at 6 h [4]: 0.1 µM·h | CC50 at 72 h [1]: 19 µM | CC50 at 72 h [2]: 25 µM | pEC50 [3]: 7.92 | concentration at 6 h [5]: 100 ng/g

CCOCCNc1nc(C)c(-c2nc3cnccc3s2)c(N[C@@H]2C[C@H](CO)[C@@H](O)[C@H]2O)n1
AUC(0-t) at 6 h [4]: 0.2 µM·h | CC50 at 72 h [1]: 16 µM | CC50 at 72 h [2]: 25 µM | pEC50 [3]: 8.05 | concentration at 6 h [5]: 368 ng/g

Cc1nc(NCC(F)(F)F)nc(N[C@@H]2C[C@H](CO)[C@@H](O)[C@H]2O)c1-c1nc2cnccc2s1
CC50 at 72 h [1]: > 25 µM | CC50 at 72 h [2]: 25 µM | pEC50 [3]: 7.80

CCc1nccc2sc(-c3c(C)nc(N[C@H](C)c4ccc(OC(F)(F)F)cc4)nc3N[C@@H]3C[C@H](CO)[C@@H](O)[C@H]3O)nc12
AUC(0-t) at 6 h [4]: 5.8 µM·h | CC50 at 72 h [1]: 7 µM | CC50 at 72 h [2]: 7 µM | pEC50 [3]: 7.70 | concentration at 6 h [5]: 6000 ng/g

Cc1nc(N[C@H](C)c2ccc(OC(F)(F)F)cc2)nc(N[C@@H]2C[C@H](CO)[C@@H](O)[C@H]2O)c1-c1nc2c(CCC#N)nccc2s1
AUC(0-t) at 6 h [4]: 0.4 µM·h | CC50 at 72 h [1]: 12 µM | CC50 at 72 h [2]: 12 µM | pEC50 [3]: 7.47 | concentration at 6 h [5]: 16 ng/g

CCc1cc2sc(-c3c(C)nc(N[C@H](C)c4ccc(OC(F)(F)F)cc4)nc3N[C@@H]3C[C@H](CO)[C@@H](O)[C@H]3O)nc2c(CC)n1
CC50 at 72 h [1]: 13 µM | CC50 at 72 h [2]: 12 µM | pEC50 [3]: 7.16

Cc1nc(N[C@H](C)c2ccc(OC(F)(F)F)cc2)nc(N[C@@H]2C[C@H](CO)[C@@H](O)[C@H]2O)c1-c1nc2c(C3CCC3)nccc2s1
AUC(0-t) at 6 h [4]: 3.3 µM·h | CC50 at 72 h [1]: 5 µM | CC50 at 72 h [2]: 5 µM | pEC50 [3]: 7.80 | concentration at 6 h [5]: 4900 ng/g

Cc1nc(NCC2CCN(C)CC2)nc(N[C@@H]2C[C@H](CO)[C@@H](O)[C@H]2O)c1-c1nc2cnccc2s1
CC50 at 72 h [1]: > 25 µM | CC50 at 72 h [2]: 25 µM | pEC50 [3]: 5.77

Cc1nc(N[C@H](C)c2ccc(-c3cnn(C)c3)cc2)nc(N[C@@H]2C[C@H](CO)[C@@H](O)[C@H]2O)c1-c1nc2cnccc2s1
CC50 at 72 h [1]: 25 µM | CC50 at 72 h [2]: 25 µM | pEC50 [3]: 7.77

Cc1nc(N(C)C)nc(N[C@@H]2C[C@H](CO)[C@@H](O)[C@H]2O)c1-c1nc2cnccc2s1
AUC(0-t) at 6 h [4]: 7.5 µM·h | CC50 at 72 h [1]: > 25 µM | CC50 at 72 h [2]: 25 µM | pEC50 [3]: 6.25 | concentration at 6 h [5]: 1400 ng/g
